Activity calls are given as the source filed them. No cut-off for these calls is given here.

One series deals with Acetylcholinesterase (Electrophorus electricus, UniProt O42275). As to the kind of experiment: Inhibition of electric eel AChE using acetylthiocholine iodide as substrate measured every 13 secs by Ellman's method.
The test system of series [1] is RAW264.7. As to the kind of experiment: Cytotoxicity against mouse RAW264.7 cells at 200 uM. The series is classed as cell-based. Conditions: raw264.7, 200 µM.
The test system of series [2] is RAW264.7. As to the kind of experiment: Antiinflammatory activity in mouse RAW264.7 cells assessed as inhibition of LPS-induced NO production after 24 hrs by Griess assay. The settings on record: RAW264.7, 24 h. In kind it is functional, cell-based. The method, boiled down: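 LPS-stimulated RAW 264.7 mouse macrophages; compound inhibition of NO production measured, with dexamethasone as positive control. The protocol follows a previously described method.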
(Nitrite, measured by Griess reagent, commonly stands in for NO production.)

The test system of series [3] is RAW264.7. As to the kind of experiment: Antiinflammatory activity in mouse RAW264.7 cells assessed as inhibition of LPS-induced NO production at 200 uM after 24 hrs by Griess assay. The series is classed as functional, cell-based.

Chain of Acetylcholinesterase (O42275 whole entry): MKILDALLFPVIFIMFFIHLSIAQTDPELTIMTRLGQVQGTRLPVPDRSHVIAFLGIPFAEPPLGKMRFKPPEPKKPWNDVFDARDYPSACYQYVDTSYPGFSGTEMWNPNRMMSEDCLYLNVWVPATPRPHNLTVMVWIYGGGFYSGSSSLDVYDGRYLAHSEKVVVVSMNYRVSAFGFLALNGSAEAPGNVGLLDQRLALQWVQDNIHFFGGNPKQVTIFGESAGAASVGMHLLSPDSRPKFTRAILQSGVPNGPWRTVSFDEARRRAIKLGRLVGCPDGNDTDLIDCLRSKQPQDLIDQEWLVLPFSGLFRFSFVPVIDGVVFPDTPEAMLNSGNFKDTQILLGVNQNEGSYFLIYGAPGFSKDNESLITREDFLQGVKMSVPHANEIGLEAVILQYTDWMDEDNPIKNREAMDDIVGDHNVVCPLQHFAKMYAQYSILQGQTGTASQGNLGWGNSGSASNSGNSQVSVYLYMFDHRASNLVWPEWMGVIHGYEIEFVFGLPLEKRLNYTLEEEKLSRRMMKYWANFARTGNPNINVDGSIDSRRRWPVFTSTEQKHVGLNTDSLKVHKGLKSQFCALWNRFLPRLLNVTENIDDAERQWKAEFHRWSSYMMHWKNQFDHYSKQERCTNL

Turning to `CO[C@@H]1C=C[C@@]23c4cc5c(cc4CN(CCc4c[nH]c6ccccc46)[C@@H]2C(=O)N(C)[C@H]3C1)OCO5`, the 50% inhibitory concentration (IC50) (commonly the midpoint of a concentration-inhibition curve) was 111 µM against Acetylcholinesterase and 18 µM in the series on RAW264.7 [2]. The Activity result with RAW264.7 [1] was “Non-Toxic”.
For `CN1Cc2ccc(O)c3c2[C@@]2(CC[C@H](O)C[C@@H]2O3)[C@@H](O)C1`, in the series on RAW264.7 [3], the inhibition result is “inactive”.
Still for that read-out and setting: under `COc1ccc2c3c1O[C@H]1C[C@@H](O)C=C[C@@]31CCN(C)C2` stands “inactive”; under `CN1CC[C@@]23CC[C@H](O)C[C@@H]2Oc2c(O)ccc(c23)C1`, “inactive”.
On to `COc1ccc2c3c1O[C@H]1C[C@@H](O)CC[C@@]31CCN(C)C2`, for which, in the series with RAW264.7 [3], the inhibition entry is “inactive”.
Turning to `CO[C@@H]1C=C[C@@]23c4cc5c(cc4CN(CCC(C)C)[C@@H]2C(=O)N(C)[C@H]3C1)OCO5`, the inhibition result with RAW264.7 [3] is “inactive”.
On to `COc1ccc2c3c1O[C@H]1C[C@@H](O)C=C[C@@]31[C@@H](O)C[N+](C)([O-])C2` (stereo partly drawn), for which, in the series with RAW264.7 [3], the inhibition entry is “inactive”.
Turning to `CO[C@@H]1C=C[C@@]23c4cc5c(cc4C=N[C@@H]2C(=O)N(C)[C@H]3C1)OCO5`, the inhibition entry in the series on RAW264.7 [3] was “inactive”.
Take `CO[C@@H]1C=C[C@@]23c4cc5c(cc4CN(CCc4ccc(O)cc4)[C@@H]2C(=O)N(C)[C@H]3C1)OCO5`: in the series with RAW264.7 [3], the inhibition entry is “inactive”.
For the compound `CN1CC[C@@]23C=C[C@H](O)C[C@@H]2Oc2c(O)ccc(c23)C1`, the inhibition entry in the series with RAW264.7 [3] was “inactive”.
Regarding `CO[C@@H]1C=C[C@@]23c4cc5c(cc4CN(CCc4ccccc4)[C@@H]2C(=O)N(C)[C@H]3C1)OCO5`, in the series with RAW264.7 [1], the Activity result is on record as “Non-Toxic”. Moreover, the IC50 in the series on RAW264.7 [2] amounted to 10.2 µM.
Turning to `CO[C@@H]1C=C[C@@]23c4cc5c(cc4CN(CCCC(=O)O)[C@@H]2C(=O)N(C)[C@H]3C1)OCO5`, the Activity result in the series with RAW264.7 [1] was “Non-Toxic”. The concentration for half-maximal inhibition (IC50) with RAW264.7 [2] came out at 18.8 µM.
On to `CO[C@@H]1C=C[C@@]2(C(=O)N(C)Cc3cc4c(cc32)OCO4)[C@@H](N(C)C=O)C1`, for which the inhibition result with RAW264.7 [3] is “inactive”.
Compound `CN1Cc2ccc(O)c3c2[C@@]2(C=C[C@H](O)C[C@@H]2O3)[C@@H](O)C1` gave an IC50 on Acetylcholinesterase of 169 µM. In addition, the inhibition entry with RAW264.7 [3] was “inactive”.
Turning to `COc1ccc2c3c1O[C@H]1[C@@H](O)[C@@H](O)C=C[C@@]31[C@@H](O)CN(C)C2`, in the series with RAW264.7 [3], the inhibition result is “inactive”.
`CO[C@@H]1C=C[C@@]23c4cc5c(cc4C[N+]([O-])(CCC(C)C)[C@@H]2C(=O)N(C)[C@H]3C1)OCO5` (stereo partly drawn) gave an IC50 against Acetylcholinesterase of 57.3 µM. Also, the inhibition entry in the series on RAW264.7 [3] is “inactive”.
For `COc1ccc2c3c1O[C@H]1C[C@@H](O)CC[C@@]31[C@@H](O)CN(C)C2`, the inhibition result in the series on RAW264.7 [3] is “inactive”.
On the same count and under the same terms, under `COc1ccc2c3c1O[C@H]1C[C@@H](O)C=C[C@@]31[C@@H](O)CN(C)C2` stands “inactive”; under `CO[C@@H]1C=C[C@@]23c4cc5c(cc4CN(C)[C@@H]2C(=O)N(C)[C@H]3C1)OCO5`, “inactive”.
For the compound `CCCCCCN1Cc2cc3c(cc2[C@@]24C=C[C@@H](OC)C[C@@H]2N(C)C(=O)[C@@H]14)OCO3`, the inhibition result with RAW264.7 [3] is “inactive”.
Turning to `CO[C@@H]1C=C[C@@]23c4cc5c(cc4C[N+]([O-])(CCc4ccc(O)cc4)[C@@H]2C(=O)N(C)[C@H]3C1)OCO5` (stereo partly drawn), the half-inhibitory concentration (IC50) turned out to be 75.3 µM on Acetylcholinesterase and 7.5 µM in the series with RAW264.7 [2]. In the series on RAW264.7 [1], the Activity entry is given as “Non-Toxic”.
`CO[C@@H]1C=C[C@@]2(C(=O)N(CCC(C)C)Cc3cc4c(cc32)OCO4)[C@@H](N(C)C=O)C1`: the Activity result with RAW264.7 [1] is given as “Non-Toxic”. The concentration for half-maximal inhibition (IC50) in the series with RAW264.7 [2] was found to be 23.6 µM.
On to `COc1ccc2c3c1O[C@H]1C[C@@H](O)CC[C@@]31[C@@H](O)C[N+](C)([O-])C2` (stereo partly drawn), for which the inhibition result with RAW264.7 [3] is “inactive”.
In the case of `CC[C@H](C)CN1Cc2cc3c(cc2[C@@]24C=C[C@@H](OC)C[C@@H]2N(C)C(=O)[C@@H]14)OCO3`, the inhibition entry in the series on RAW264.7 [3] is “inactive”.
